One series addresses Cannabinoid receptor 2 (Homo sapiens, UniProt P34972). Briefly: Displacement of [3H]CP-55940 from recombinant human CB2 receptor expressed in CHO cell. It counts as cell-based. For orientation: Displacement assays read how much labelled ligand stays bound in the presence of the test substance.
The species entered for the next series is Homo sapiens. As to the kind of experiment: Selectivity ratio of IC50 of human recombinant CB2 receptor to IC50 of human recombinant CB1 receptor.
In series [1] the target is T1, Cannabinoid receptor 1 (Homo sapiens, UniProt P21554). As to the kind of experiment: Displacement of [3H]CP-55940 from recombinant human CB1 receptor expressed in CHO cells. Format: cell-based.
T1 sequence (P21554 whole entry): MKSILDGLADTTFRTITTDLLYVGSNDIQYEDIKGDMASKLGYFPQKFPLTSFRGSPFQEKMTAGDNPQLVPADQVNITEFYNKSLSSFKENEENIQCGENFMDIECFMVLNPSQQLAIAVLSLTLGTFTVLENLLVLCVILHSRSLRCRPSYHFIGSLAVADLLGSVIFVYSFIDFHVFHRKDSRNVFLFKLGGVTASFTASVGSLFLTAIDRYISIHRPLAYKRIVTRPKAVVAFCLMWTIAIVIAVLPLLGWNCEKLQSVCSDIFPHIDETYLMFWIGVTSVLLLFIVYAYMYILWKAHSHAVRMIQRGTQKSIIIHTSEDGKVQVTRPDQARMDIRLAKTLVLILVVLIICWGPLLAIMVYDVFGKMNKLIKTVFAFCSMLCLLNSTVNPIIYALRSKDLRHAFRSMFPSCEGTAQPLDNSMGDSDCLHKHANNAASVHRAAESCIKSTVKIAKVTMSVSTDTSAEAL
Series [2] addresses T1, Cannabinoid receptor 1. Briefly: Inverse agonist activity at human CB1 receptor assessed as forskolin-induced cAMP level by adenylyl cyclase activation flash plate assay. It counts as functional. (Changes in cAMP serve as a functional read-out for many G protein-coupled receptors.)
The subject of series [3] is Liver microsomes. Briefly: Metabolic stability in rat liver microsomes assessed as glucuronide formation. It counts as ADME, Microsome. The method, boiled down: (§1)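 Rat or human liver microsomes (1 mg/mL protein) were incubated in 100 mM potassium phosphate, pH 7.4, with 10 mM MgCl2, alamethicin, 5 mM D-saccharic acid 1,4-lactone and 3 mM UDPGA. Incubation ran 90 min at 37 °C with shaking and was quenched with 2 volumes of cold acetonitrile. After centrifugation, glucuronide was detected in the supernatant by LC–MS/MS.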
Background: Liver microsomes are vesicles of endoplasmic reticulum, rich in cytochrome P450 enzymes.

The subject of series [4] is Liver microsomes. As to the kind of experiment: Metabolic stability in human liver microsomes assessed as glucuronide formation. It counts as ADME, Microsome. Summed up: as §1
The next series addresses Cytochrome P450 3A4 (Homo sapiens, UniProt P08684). Briefly: Inhibition of CYP3A4. Format: ADME.

As a reminder, the IC50 is the midpoint of a concentration-inhibition curve. By EC50 is commonly meant the concentration at which the effect is half-maximal.

Cannabinoid receptor 2, sequence (P34972 whole entry): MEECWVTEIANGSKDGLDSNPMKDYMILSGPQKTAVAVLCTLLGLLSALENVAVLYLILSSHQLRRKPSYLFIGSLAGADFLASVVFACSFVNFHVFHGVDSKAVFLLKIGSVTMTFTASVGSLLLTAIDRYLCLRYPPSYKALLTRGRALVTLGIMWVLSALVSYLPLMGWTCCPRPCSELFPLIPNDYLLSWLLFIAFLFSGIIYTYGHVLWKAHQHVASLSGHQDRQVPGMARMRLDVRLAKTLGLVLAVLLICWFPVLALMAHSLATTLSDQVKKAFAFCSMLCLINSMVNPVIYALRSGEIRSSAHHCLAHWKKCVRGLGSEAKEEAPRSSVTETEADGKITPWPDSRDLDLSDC
Cytochrome P450 3A4, sequence (P08684 whole entry): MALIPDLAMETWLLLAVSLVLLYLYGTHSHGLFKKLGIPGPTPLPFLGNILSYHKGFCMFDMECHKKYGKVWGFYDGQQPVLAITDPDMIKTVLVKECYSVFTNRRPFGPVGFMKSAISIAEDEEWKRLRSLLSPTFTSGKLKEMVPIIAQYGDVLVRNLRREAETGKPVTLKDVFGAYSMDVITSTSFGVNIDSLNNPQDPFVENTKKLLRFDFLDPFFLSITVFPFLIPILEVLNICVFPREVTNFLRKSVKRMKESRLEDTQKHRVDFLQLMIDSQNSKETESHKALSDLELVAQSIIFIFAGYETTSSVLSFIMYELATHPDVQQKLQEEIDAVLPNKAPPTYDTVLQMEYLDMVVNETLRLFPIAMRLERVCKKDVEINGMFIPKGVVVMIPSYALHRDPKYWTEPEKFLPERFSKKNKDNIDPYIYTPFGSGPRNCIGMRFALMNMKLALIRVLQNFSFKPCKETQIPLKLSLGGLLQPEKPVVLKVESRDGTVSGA

In the case of `Cc1cc(NC(C)(C)C(=O)N[C@@H](C)[C@@H](Cc2ccc(Cl)cc2)c2cccc(C#N)c2)no1`, the IC50 at Cannabinoid receptor 2 was found to be 5160 nM; on Cannabinoid receptor 1 [1], 19.5 nM. The Ratio IC50 in the series listed under Homo sapiens turned out to be 265.

Take `C[C@H](NC(C)(C)C(=O)Nc1cc(-c2ccccc2)on1)[C@@H](Cc1ccc(Cl)cc1)c1cccc(C#N)c1`: the IC50 on Cannabinoid receptor 2 amounted to 2310 nM; at Cannabinoid receptor 1 [1], 136 nM. Further, the Ratio IC50 in the series listed under Homo sapiens was 17.

On to `C[C@H](NC(=O)C(C)(C)Nc1cc(C(C)(C)C)on1)[C@@H](Cc1ccc(Cl)cc1)c1cccc(C#N)c1`, for which the IC50 amounted to 254 nM on Cannabinoid receptor 2 and 8.6 nM on Cannabinoid receptor 1 [1]. The EC50 at Cannabinoid receptor 1 [2] came to 3.5 nM. The Ratio IC50 in the series filed under Homo sapiens was found to be 30.

For `C[C@H](NC(=O)C(C)(C)Nc1ccncn1)[C@@H](Cc1ccc(Cl)cc1)c1cccc(C#N)c1`, the IC50 at Cannabinoid receptor 2 came out at 14000 nM; on Cannabinoid receptor 1 [1] it was 49.2 nM. For the same compound, the Stability entry in the series with Liver microsomes [3] and in the series with Liver microsomes [4] was “Stable” in each case. For the same compound, the Ratio IC50 in the series listed under Homo sapiens worked out at 286.

In the case of `C[C@H](NC(=O)C(C)(C)Nc1cc2ccccc2cn1)[C@@H](Cc1ccc(Cl)cc1)c1cccc(C#N)c1`, the IC50 at Cannabinoid receptor 2 was 117 nM; on Cannabinoid receptor 1 [1] it was 10.1 nM. In addition, at Cannabinoid receptor 1 [2], the EC50 was found to be 1.9 nM. In addition, in the series filed under Homo sapiens, the Ratio IC50 was 12.

On to `C[C@H](NC(=O)C(C)(C)Nc1ccc(C(F)(F)F)cn1)[C@@H](Cc1ccc(Cl)cc1)c1cccc(C#N)c1`, for which the IC50 at Cannabinoid receptor 2 amounted to 322 nM; on Cytochrome P450 3A4, 2030 nM; on Cannabinoid receptor 1 [1], 7.5 nM. For the same compound, the concentration for a half-maximal effect (EC50) on Cannabinoid receptor 1 [2] is 3.2 nM. Also, the Ratio IC50 in the series filed under Homo sapiens was 43.

Turning to `C[C@H](NC(=O)C(C)(C)Nc1cc(-c2ccccc2)on1)[C@@H](Cc1ccc(Cl)cc1)c1cccc(C#N)c1`, the values for the concentration for half-maximal inhibition (IC50) on Cannabinoid receptor 2 and on Cannabinoid receptor 1 [1] were 234 nM and 186 nM, respectively. In addition, the Ratio IC50 in the series listed under Homo sapiens came out at 1.3.

As for `C[C@H](NC(=O)C(C)(C)NCCCN(C)C)[C@@H](Cc1ccc(Cl)cc1)c1cccc(C#N)c1`, the IC50 came out at 25900 nM at Cannabinoid receptor 2 and 2980 nM at Cannabinoid receptor 1 [1]. The Ratio IC50 in the series filed under Homo sapiens was 8.7.

In the case of `C[C@H](NC(=O)C(C)(C)Nc1ccon1)[C@@H](Cc1ccc(Cl)cc1)c1cccc(C#N)c1`, the IC50 was determined as 3210 nM at Cannabinoid receptor 2 and 47.7 nM on Cannabinoid receptor 1 [1]. Also, the Ratio IC50 in the series filed under Homo sapiens was determined as 67.

Turning to `C[C@H](NC(=O)C(C)(C)Nc1ncc(Cl)cc1Cl)[C@@H](Cc1ccc(Cl)cc1)c1cccc(C#N)c1`, the IC50 was 699 nM on Cannabinoid receptor 2 and 12.2 nM at Cannabinoid receptor 1 [1]. Also, the Ratio IC50 in the series filed under Homo sapiens turned out to be 57.

For the compound `Cc1ccnc(NC(C)(C)C(=O)N[C@@H](C)[C@@H](Cc2ccc(Cl)cc2)c2cccc(C#N)c2)c1`, the IC50 at Cannabinoid receptor 2 came to 547 nM; on Cannabinoid receptor 1 [1] it was 37.7 nM. The Ratio IC50 in the series listed under Homo sapiens amounted to 15.

In the case of `C[C@H](NC(=O)C(C)(C)Nc1ccccn1)[C@@H](Cc1ccc(Cl)cc1)c1cccc(C#N)c1`, the IC50 is 1830 nM on Cannabinoid receptor 2 and 49 nM at Cannabinoid receptor 1 [1]. Besides, the Stability entry in the series with Liver microsomes [3] and in the series on Liver microsomes [4] was “Stable” throughout. In the series listed under Homo sapiens, the Ratio IC50 was 37.

On to `C[C@H](NC(=O)C(C)(C)Nc1ncc(C(F)(F)F)cc1Cl)[C@@H](Cc1ccc(Cl)cc1)c1cccc(C#N)c1`, for which the results for the IC50 on Cannabinoid receptor 2 and at Cannabinoid receptor 1 [1] were 419 nM and 17.9 nM, respectively. In addition, in the series filed under Homo sapiens, the Ratio IC50 amounted to 23.

Take `Cc1cc(NC(C)(C)C(=O)N[C@@H](C)[C@@H](Cc2ccc(Cl)cc2)c2cccc(C#N)c2)n[nH]1`: the Ratio IC50 in the series filed under Homo sapiens amounted to 20.

As to `C[C@H](NC(=O)C(C)(C)Nc1nc2ccccc2n1C)[C@@H](Cc1ccc(Cl)cc1)c1cccc(C#N)c1`, the IC50 at Cannabinoid receptor 2 stood at 1410 nM; at Cannabinoid receptor 1 [1], 97 nM. The Ratio IC50 in the series listed under Homo sapiens turned out to be 15.

Consider `C[C@H](NC(=O)C(C)(C)Nc1ccnn1C)[C@@H](Cc1ccc(Cl)cc1)c1cccc(C#N)c1`, for which the IC50 at Cannabinoid receptor 2 was determined as 13300 nM; at Cannabinoid receptor 1 [1], 203 nM. The Ratio IC50 in the series listed under Homo sapiens was 65.

`C[C@H](NC(C)(C)C(=O)Nc1ccc(C(F)(F)F)cn1)[C@@H](Cc1ccc(Cl)cc1)c1cccc(C#N)c1`: the IC50 was 1720 nM at Cannabinoid receptor 2, over 35000 nM against Cytochrome P450 3A4 and 132 nM at Cannabinoid receptor 1 [1]. The Ratio IC50 in the series filed under Homo sapiens was determined as 13.

Take `Cc1cc(NC(C)(C)C(=O)N[C@@H](C)[C@@H](Cc2ccc(Cl)cc2)c2cccc(C#N)c2)on1`: the IC50 stood at 3860 nM at Cannabinoid receptor 2 and 46.1 nM at Cannabinoid receptor 1 [1]. In addition, the Ratio IC50 in the series listed under Homo sapiens was 84.

Turning to `Cc1cc(NC(C)(C)C(=O)N[C@@H](C)[C@@H](Cc2ccc(Cl)cc2)c2cccc(C#N)c2)[nH]n1`, the IC50 at Cannabinoid receptor 2 is 6110 nM; at Cannabinoid receptor 1 [1], 301 nM.

On to `C[C@H](NC(=O)C(C)(C)Nc1cc(C(F)(F)F)ccn1)[C@@H](Cc1ccc(Cl)cc1)c1cccc(C#N)c1`, for which the IC50 on Cannabinoid receptor 2 was found to be 353 nM; at Cannabinoid receptor 1 [1], 1.6 nM. The Stability result in the series with Liver microsomes [3] and with Liver microsomes [4] was “Stable” each time. Besides, the EC50 on Cannabinoid receptor 1 [2] turned out to be 0.9 nM. For the same compound, in the series filed under Homo sapiens, the Ratio IC50 came to 221.
